Test results taken from ChEMBL document CHEMBL3739379, “Anti-Candida activity and cytotoxicity of a large library of new N-substituted-1,3-thiazolidin-4-one derivatives” (Eur J Med Chem, 2016).
Converted amounts (≈) assume the structure as drawn.

Legend:
Format in all cases: functional
Proteus mirabilis = assay: Antibacterial activity against Proteus mirabilis after 18 to 22 hrs by broth microdilution method
How it was run: (§1)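 Broth microdilution per NCCLS in Mueller-Hinton II broth; isolates subcultured for purity. Compounds dissolved in DMSO, serial dilutions 256 to 0.5 µg/mL; inoculum 10^5/mL. Controls: organism without compound, medium only. Incubation 18 to 22 h at 35 °C. MIC is the lowest concentration giving complete growth inhibition, read by unaided eye.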

Candida parapsilosis = assay: Antifungal activity against Candida parapsilosis clinical isolate after 24 hrs by sabouraud dextrose broth based microdilution method; conditions: Lodderomyces parapsilosis
How it was run: (§2)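 Clinical isolates identified by conventional methods and subcultured for purity. Broth microdilution per NCCLS in Sabouraud dextrose broth; compounds dissolved in DMSO and serially diluted; inoculum 10^3/mL. Controls: fungi without compound, medium only. Incubated 24 h at 37 °C. MIC is the lowest concentration with complete growth inhibition by unaided eye. Values are geometric means over isolates per species.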

Candida tropicalis = assay: Antifungal activity against Candida tropicalis clinical isolate after 24 hrs by sabouraud dextrose broth based microdilution method; how it was run: as §2
Enterobacter sp. = assay: Antibacterial activity against Enterobacter sp. after 18 to 22 hrs by broth microdilution method; how it was run: as §1
Nakaseomyces glabratus = assay: Antifungal activity against Candida glabrata clinical isolate after 24 hrs by sabouraud dextrose broth based microdilution method; how it was run: as §2
[1] = test system: Staphylococcus haemolyticus; assay: Antibacterial activity against Staphylococcus haemolyticus after 18 to 22 hrs by broth microdilution method; how it was run: as §1
[Candida] sake = Antifungal activity against Candida sake clinical isolate after 24 hrs by sabouraud dextrose broth based microdilution method; conditions: Fermentozyma sake; how it was run: as §2
Escherichia coli = assay: Antibacterial activity against Escherichia coli at after 18 to 22 hrs by broth microdilution method; how it was run: as §1
Staphylococcus aureus = assay: Antibacterial activity against Staphylococcus aureus after 18 to 22 hrs by broth microdilution method; how it was run: as §1
Enterococcus faecalis = assay: Antibacterial activity against […] faecalis after 18 to 22 hrs by broth microdilution method; how it was run: as §1
Candida albicans = assay: Antifungal activity against Candida albicans clinical isolate after 24 hrs by sabouraud dextrose broth based microdilution method; how it was run: as §2
Pichia kudriavzevii = assay: Antifungal activity against Candida krusei clinical isolate after 24 hrs by sabouraud dextrose broth based microdilution method; how it was run: as §2
Staphylococcus warneri = assay: Antibacterial activity against Staphylococcus warneri after 18 to 22 hrs by broth microdilution method; how it was run: as §1
Klebsiella oxytoca = assay: Antibacterial activity against Klebsiella oxytoca after 18 to 22 hrs by broth microdilution method; how it was run: as §1

Row | SMILES | MIC (Proteus mirabilis) [µg/mL] | MIC (Candida parapsilosis) [µg/mL] | MIC (Candida tropicalis) [µg/mL] | MIC (Enterobacter sp.) [µg/mL] | MIC (Nakaseomyces glabratus) [µg/mL] | MIC [1] [µg/mL] | MIC ([Candida] sake) [µg/mL] | MIC (Escherichia coli) [µg/mL] | MIC (Staphylococcus aureus) [µg/mL] | MIC (Enterococcus faecalis) [µg/mL] | MIC (Candida albicans) [µg/mL] | MIC (Pichia kudriavzevii) [µg/mL] | MIC (Staphylococcus warneri) [µg/mL] | MIC (Klebsiella oxytoca) [µg/mL]
1 | O=C1CS/C(=N\N=C2CCCCCC2)N1Cc1cccc2ccccc12 | > 256 | 4 (≈ 10.9 µM) | 8 (≈ 21.9 µM) | > 256 | 16 (≈ 43.8 µM) | > 256 | 4 (≈ 10.9 µM) | > 256 | > 256 | > 256 | 8 (≈ 21.9 µM) | 4 (≈ 10.9 µM) | > 256 | > 256
2 | CCC(CC)=N/N=C1\SCC(=O)N1Cc1cccc2ccccc12 | > 256 | 16 (≈ 47.1 µM) | 2 (≈ 5.89 µM) | > 256 | 16 (≈ 47.1 µM) | > 256 | 2 (≈ 5.89 µM) | > 256 | > 256 | > 256 | 2 (≈ 5.89 µM) | 16 (≈ 47.1 µM) | > 256 | > 256
3 | CC/C(C)=N/N=C1\SCC(=O)N1CN1C(=O)c2ccccc2C1=O | > 256 | 8 (≈ 23.2 µM) | 64 (≈ 186 µM) | > 256 | 2 (≈ 5.81 µM) | > 256 | 2 (≈ 5.81 µM) | > 256 | > 256 | > 256 | 2 (≈ 5.81 µM) | 8 (≈ 23.2 µM) | > 256 | > 256
4 | CCCC/C(CC)=N/N=C1\SCC(=O)N1Cc1cccc2ccccc12 | > 256 | 16 (≈ 43.5 µM) | 2 (≈ 5.44 µM) | > 256 | 8 (≈ 21.8 µM) | > 256 | 2 (≈ 5.44 µM) | > 256 | > 256 | > 256 | 2 (≈ 5.44 µM) | 16 (≈ 43.5 µM) | > 256 | > 256
5 | CC1CCCC/C1=N\N=C1/SCC(=O)N1Cc1ccc([N+](=O)[O-])cc1 (stereo unspecified) | > 256 | 16 (≈ 44.4 µM) | 4 (≈ 11.1 µM) | > 256 | 32 (≈ 88.8 µM) | > 256 | 4 (≈ 11.1 µM) | > 256 | > 256 | > 256 | 16 (≈ 44.4 µM) | 2 (≈ 5.55 µM) | > 256 | > 256
6 | O=C1CS/C(=N\N=C\c2cccnc2)N1Cc1ccc([N+](=O)[O-])cc1 | > 256 | 32 (≈ 90 µM) | 256 (≈ 720 µM) | > 256 | 32 (≈ 90 µM) | > 256 | 32 (≈ 90 µM) | > 256 | > 256 | > 256 | 256 (≈ 720 µM) | 128 (≈ 360 µM) | > 256 | > 256
7 | O=C1CS/C(=N\N=C2CCCCCCC2)N1Cc1cccc2ccccc12 | > 256 | 4 (≈ 10.5 µM) | 8 (≈ 21.1 µM) | > 256 | 32 (≈ 84.3 µM) | > 256 | 4 (≈ 10.5 µM) | > 256 | > 256 | > 256 | 4 (≈ 10.5 µM) | 4 (≈ 10.5 µM) | > 256 | > 256
8 | CCCC/C(CC)=N/N=C1\SCC(=O)N1Cc1ccc([N+](=O)[O-])cc1 | > 256 | 16 (≈ 44.1 µM) | 2 (≈ 5.52 µM) | > 256 | 8 (≈ 22.1 µM) | > 256 | 2 (≈ 5.52 µM) | > 256 | > 256 | > 256 | 2 (≈ 5.52 µM) | 16 (≈ 44.1 µM) | > 256 | > 256
9 | CC1CC/C(=N\N=C2/SCC(=O)N2Cc2cccc3ccccc23)C1 (stereo unspecified) | > 256 | 64 (≈ 182 µM) | 128 (≈ 364 µM) | > 256 | 16 (≈ 45.5 µM) | > 256 | 256 (≈ 728 µM) | > 256 | > 256 | > 256 | 2 (≈ 5.69 µM) | 256 (≈ 728 µM) | > 256 | > 256
